Legend:
Homo sapiens [1] = experiment: AUC (0 to infinity) in patient (3 patients) with renal insufficiency at 250 mg, po assessed as hydroxy flutamide administered as single dose by gas chromatography; format: ADME, organism-based; design: dose 250 mg, time infinity, route oral; conditions: in vivo
Homo sapiens [2] = experiment: Final time point in terminal phase in patient (3 patients) with renal insufficiency assessed as hydroxy flutamide at 250 mg, po administered as single dose by gas chromatography; format: ADME, organism-based; conditions: in vivo
In short: (§1)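 Males grouped by 24 h CLcr normalised to body surface area (>80, 50–80, 30–49, 5–29 ml min−1 1.73 m−2), fasted 10 h pre-dose and 4 h post-dose, given a single oral 250 mg flutamide dose. Plasma sampled 0–96 h; urine collected in blocks to 96 h. Flutamide and hydroxyflutamide measured by GC with electron-capture detection. Renal CL = Ae(0,96 h)/AUC(0,96 h); t1/2 = 0.693/λz.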

[3] = AUC (0 to 24 hrs) in patient (4 patients) with renal insufficiency at 250 mg, po administered as single dose by gas chromatography; format: ADME, organism-based; design: dose 250 mg, time < 24 hr, route oral; conditions: human, in vivo
[4] = Drug excretion in urine of patient (4 patients) with renal insufficiency at 250 mg, po administered as single dose by gas chromatography; format: ADME, organism-based; conditions: human, in vivo; in short: as §1
Homo sapiens [5] = experiment: AUClast in patient (4 patients) with renal insufficiency at 250 mg, po assessed as hydroxy flutamide administered as single dose by gas chromatography; format: ADME, organism-based; design: dose 250 mg, time 0 - last, route oral; conditions: in vivo
[6] = Drug excretion in urine of patient (4 patients) with renal insufficiency assessed as hydroxy flutamide at 250 mg, po administered as single dose by gas chromatography; format: ADME, organism-based; conditions: human, in vivo; in short: as §1
[7] = Cmax in patient (6 patients) with renal insufficiency at 250 mg, po administered as single dose 4 hrs prior to hemodialysis treatment measured at starting time of dialysis and post dialysis treatment by gas chromatography; format: ADME, organism-based; design: dose 250 mg, route oral; conditions: human, in vivo
[8] = AUC (0 to 96 hrs) in patient (6 patients) with renal insufficiency at 250 mg, po administered as single dose 4 hrs prior to hemodialysis treatment measured at starting time of dialysis and post dialysis treatment by gas chromatography; format: ADME, organism-based; design: dose 250 mg, time < 96 hr, route oral; conditions: human, in vivo
Homo sapiens [9] = experiment: Cmax in patient (6 patients) with renal insufficiency assessed as hydroxy flutamide at 250 mg, po administered as single dose 4 hrs prior to hemodialysis treatment measured at starting time of dialysis and post dialysis treatment by gas chromatography; format: ADME, organism-based; design: dose 250 mg, route oral; conditions: in vivo
Homo sapiens [10] = experiment: Tmax in patient (6 patients) with renal insufficiency assessed as hydroxy flutamide at 250 mg, po administered as single dose 4 hrs prior to hemodialysis treatment measured at starting time of dialysis and post dialysis treatment by gas chromatography; format: ADME, organism-based; conditions: in vivo
In short: (§2)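 Group V haemodialysis males (CLcr <5 ml min−1 1.73 m−2). Single oral 250 mg flutamide (two 125 mg capsules) right after HD; after 14-day washout, same dose 4 h before HD lasting 2–4 h. Venous samples to 48 h, arterial/venous during HD, dialysate in hourly blocks. GC with 63Ni electron-capture detection. CL(HD) = dialysate Ae(HD)/arterial AUC(HD); renal CL = Ae(0,48)/AUC(0,48 h).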

Homo sapiens [11] = experiment: AUC (0 to 96 hrs) in patient (6 patients) with renal insufficiency assessed as hydroxy flutamide at 250 mg, po administered as single dose 4 hrs prior to hemodialysis treatment measured at starting time of dialysis and post dialysis treatment by gas chromatography; format: ADME, organism-based; design: time < 96 hr, dose 250 mg, route oral; conditions: in vivo
Homo sapiens [12] = experiment: AUClast in patient (6 patients) with renal insufficiency assessed as hydroxy flutamide at 250 mg, po administered as single dose 4 hrs prior to hemodialysis treatment measured at starting time of dialysis and post dialysis treatment by gas chromatography; format: ADME, organism-based; design: dose 250 mg, time 0 - last, route oral; conditions: in vivo
Homo sapiens [13] = experiment: AUC (0 to infinity) in patient (6 patients) with renal insufficiency assessed as hydroxy flutamide at 250 mg, po administered as single dose 4 hrs prior to hemodialysis treatment measured at starting time of dialysis and post dialysis treatment by gas chromatography; format: ADME, organism-based; design: dose 250 mg, time infinity, route oral; conditions: in vivo
[14] = Drug recovery in dialysate of patient (6 patients) with renal insufficiency assessed as hydroxy flutamide at 250 mg, po administered as single dose 4 hrs prior to hemodialysis treatment measured during dialysis treatment by gas chromatography; format: ADME, organism-based; conditions: human, in vivo; in short: as §2
Homo sapiens [15] = experiment: Clearance in patient (6 patients) with renal insufficiency assessed as hydroxy flutamide at 250 mg, po administered as single dose 4 hrs prior to hemodialysis treatment measured during dialysis treatment by gas chromatography; format: ADME, organism-based; conditions: in vivo; in short: as §2
[16] = Cmax in patient (6 patients) with renal insufficiency at 250 mg, po administered as single dose by gas chromatography; format: ADME, organism-based; design: dose 250 mg, route oral; conditions: human, in vivo
[17] = Renal clearance in patient (6 patients) with renal insufficiency at 250 mg, po administered as single dose by gas chromatography; format: ADME, organism-based, Kidney; conditions: human, in vivo; in short: as §1
Homo sapiens [18] = experiment: Final time point in terminal phase in patient (6 patients) with renal insufficiency at 250 mg, po administered as single dose by gas chromatography; format: ADME, organism-based; conditions: in vivo; in short: as §1
Homo sapiens [19] = experiment: AUClast in patient (6 patients) with renal insufficiency at 250 mg, po assessed as hydroxy flutamide administered as single dose by gas chromatography; format: ADME, organism-based; design: dose 250 mg, time 0 - last, route oral; conditions: in vivo
Homo sapiens [20] = experiment: AUC (0 to infinity) in patient (6 patients) with renal insufficiency at 250 mg, po assessed as hydroxy flutamide administered as single dose by gas chromatography; format: ADME, organism-based; design: dose 250 mg, route oral, time infinity; conditions: in vivo
[21] = Drug excretion in dialysate of patient with renal insufficiency at 250 mg, po administered first dose followed by 14 days wash out period and administered second dose 4 hrs prior to hemodialysis measured during hemodialysis treatment by gas chromatography; format: ADME, organism-based; conditions: human, in vivo; in short: as §2
Homo sapiens [22] = experiment: Toxicity in patient with renal insufficiency assessed as dizziness at 250 mg, po administered as single dose; format: organism-based; conditions: in vivo
In short: (§3)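 26 male subjects in groups by 24 h creatinine clearance (normalized to body surface area): >80, 50–80, 30–49, 5–29, <5 ml min−1 1.73 m−2 on haemodialysis. Given as two 125 mg capsules after a 10 h fast, continued 4 h post-dose. Prescription drugs withheld for the same period. Subjects confined 12 h pre-dose to 48 h post-dose, with adverse events compared across renal-function groups.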

Homo sapiens [23] = experiment: Toxicity in patient with renal insufficiency assessed as fatigue at 250 mg, po administered as single dose; format: organism-based; conditions: in vivo; in short: as §3
Homo sapiens [24] = experiment: Toxicity in patient with renal insufficiency assessed as headache at 250 mg, po administered as single dose; format: organism-based; conditions: in vivo; in short: as §3
Homo sapiens [25] = experiment: Toxicity in patient with renal insufficiency assessed as level of lactic dehydrogenase at 250 mg, po administered as single dose (reference value: 85 to 220 IU/l); format: organism-based; conditions: in vivo
In short: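 Male subjects were grouped by creatinine clearance: normal renal function, graded impairment, or chronic haemodialysis. Each received a single oral dose as two 125 mg capsules while fasted. Serum lactic dehydrogenase was measured pre-dose and at follow-up and read against the 85–220 IU l−1 normal range.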

Homo sapiens [26] = experiment: Tmax in patient (7 patients) with renal insufficiency assessed as hydroxy flutamide at 250 mg, po administered as single dose by gas chromatography; format: ADME, organism-based; conditions: in vivo; in short: as §1
Homo sapiens [27] = experiment: AUClast in patient (7 patients) with renal insufficiency at 250 mg, po assessed as hydroxy flutamide administered as single dose by gas chromatography; format: ADME, organism-based; design: dose 250 mg, time 0 - last, route oral; conditions: in vivo
[28] = Drug excretion in urine of patient (7 patients) with renal insufficiency assessed as hydroxy flutamide at 250 mg, po administered as single dose by gas chromatography; format: ADME, organism-based; conditions: human, in vivo; in short: as §1
[29] = AUC (0 to 96 hrs) in patient (3 patients) with renal insufficiency at 250 mg, po administered as single dose by gas chromatography; format: ADME, organism-based; design: time < 96 hr, dose 250 mg, route oral; conditions: human, in vivo
[30] = Renal clearance in patient (3 patients) with renal insufficiency at 250 mg, po administered as single dose by gas chromatography; format: ADME, organism-based, Kidney; conditions: human, in vivo; in short: as §1

Compound `CC(C)C(=O)Nc1ccc([N+](=O)[O-])c(C(F)(F)F)c1` [FLUTAMIDE] has an AUC (Homo sapiens [1]) of 6907 ng·h/mL, a Time (Homo sapiens [2]) of 52 h and an AUC(0-t) at 24 h [3] of 107 ng·h/mL. It also gave a Drug excretion [4] of 30 µg, an AUClast (Homo sapiens [5]) of 6435 ng·h/mL and a Drug excretion [6] of 92 µg. It also gave a Cmax [7] of 81 ng/mL, an AUC(0-t) at 96 h [8] of 217 ng·h/mL and a Cmax (Homo sapiens [9]) of 869 ng/mL. The Tmax (Homo sapiens [10]) was 1 h, the AUC (Homo sapiens [11]) was 5963 ng·h/mL and the AUClast (Homo sapiens [12]) was 5862 ng·h/mL. The AUC (Homo sapiens [13]) was 5963 ng·h/mL, the Drug recovery [14] was 1.2 mg and the CL (Homo sapiens [15]) was 21 mL/min. It also gave a Cmax [16] of 53.4 ng/mL, a CL renal [17] of 7.1 mL/min and a Time (Homo sapiens [18]) of 4.4 h. It also gave an AUClast (Homo sapiens [19]) of 5476 ng·h/mL, an AUC (Homo sapiens [20]) of 5527 ng·h/mL and a Drug excretion [21] of 1158 µg. It also gave an Activity (Homo sapiens [22]) of 15%, an Activity (Homo sapiens [23]) of 12% and an Activity (Homo sapiens [24]) of 12%. It also gave an Activity (Homo sapiens [25]) of 144 IU/L, a Tmax (Homo sapiens [26]) of 2.3 h and an AUClast (Homo sapiens [27]) of 4928 ng·h/mL. The Drug excretion [28] was 88.3 µg, the AUC(0-t) at 96 h [29] was 98 ng·h/mL and the CL renal [30] was 2 mL/min.
